Measured values as given in ChEMBL document CHEMBL4396897, “Potent 5-Cyano-6-phenyl-pyrimidin-Based Derivatives Targeting DCN1-UBE2M Interaction” (J Med Chem, 2019).
The source made the active and inactive calls. The rule behind the calls is not given here.

How the values were obtained:
NCI-H1975 [1] = experiment: Effect on HO-1 accumulation in human […] cells transfected with DCN1 siRNA3 by densitometric method; assay type: functional, cell-based
How it was run: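 H1975 or PC9 cells seeded in 6-well plates for 16-24h, transfected with DCN1 siRNA#3 by lipofection, with or without compound, and collected three days later. Western blot for Cullin3, DCN1, NRF2, HO-1 and NQO1, with densitometry normalized to GAPDH. Three individual experiments, means ± SD.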

PC-9 = experiment: Induction of apoptosis in human PC9 cells assessed as viable cells at 5 uM after 48 hrs by Annexin V-FITC/propidium iodide staining based flow cytometry (reference value: 95.7%); assay type: functional; settings: PC-9, 48 h, read-out: Activity
How it was run: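 PC9 cells seeded in 6-well plates (1~2×10^6 cells/mL), incubated overnight, then exposed to 0, 2.5, 5 or 10µM compound for 48h. Harvested cells stained with Annexin-V-FITC/PI for 30 min and analysed by flow cytometry. Three individual experiments; means ± SD.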

NCI-H1975 [2] = experiment: Induction of apoptosis in human NCI-NCI-H1975 cells assessed as necrotic cells at 10 uM after 48 hrs by Annexin V-FITC/propidium iodide staining based flow cytometry (reference value: 0.94%); assay type: functional

Compound: C#CCSc1nc(Sc2nccs2)c(C#N)c(-c2ccc(C)cc2)n1
- Activity (NCI-H1975 [1]): inactive
- viability at 5 µM (PC-9): 63.8%
- Activity (NCI-H1975 [2]): 2.74%
